According to ChEMBL document CHEMBL4513216, “Probing the Open Global Health Chemical Diversity Library for Multistage-Active Starting Points for Next-Generation Antimalarials” (ACS Infect Dis, 2020):

assay: Toxicity liver stage against HepG2, at 10uM; format: cell-based; set-up: test concentration 10 uM, cell line HepG2-A16-CD81EGFP; conditions: human, HepG2-A16-CD81EGFP cells; read-out: INHIBITION
Outline: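 Uninfected HepG2-A16-CD81EGFP cells, 3 × 10^3 per well, 1536-well, plated on prespotted compound at 10 μM final, parasite-free screening media added to match infected plates; puromycin 10 μM positive, DMSO 0.5% negative; run in parallel with 48 h PbLuc assay at 37 °C, 5% CO2; viability by CellTiter-Glo luminescence, normalized to controls.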

| Compound | cytotoxicity at 10 µM |
| --- | --- |
| CCNc1nnc(CCn2nc(C)c(Br)c2C)s1 | 2.14% |
| CC(C)(C)CC(=O)N[C@@H]1CO[C@H](CNC(=O)c2ccncc2)[C@H]1O | -3.81% |
| CC(C)CN1CC[C@H](c2nnc(COc3ccc(F)cc3)o2)C1 | -1.81% |
| O=C1N(Cc2cccnc2)C[C@H]2CN(S(=O)(=O)c3ccccc3)CCN12 | 1.08% |
| CC(C)(C)CC(=O)NC[C@H]1OC[C@@H](NCc2ccccn2)[C@@H]1O | -5.28% |
| CN(C)C(=O)c1cc(-c2ccccc2)[nH]n1 | -4.5% |
| CCOC(=O)[C@H]1[C@@H](O)C(=O)N(C)C12CCN(C(=O)CC(C)(C)C)CC2 | -4.1% |
| COCCn1ccc(=O)c(OCC(=O)Nc2ccc(OC)cc2)c1C | 0.955% |
| COc1ccccc1-c1cc(C(=O)Nc2nc[nH]n2)[nH]n1 | -2.2% |
| CC(=O)N1CCC2(CC1)[C@@H]1CN(C(=O)N(C)C)C[C@@H]1C(=O)N2C | 2.38% |
| CC(C)C(=O)NC1COC2(CCN(C(=O)c3ccc[nH]3)CC2)C1 (stereo not drawn) | 6.15% |
| CN1C(=O)CCCC12CCCN(C(=O)c1ccc3c(c1)OCO3)C2 (stereo not drawn) | 0.758% |
| CC(C)NC(=O)C1CN(Cc2cccs2)Cc2ccnn2C1 (stereo not drawn) | -1.89% |
| Cc1cnc(N2C[C@@H]3[C@@H](C(=O)NCC(C)C)CCS(=O)(=O)[C@@H]3C2)nc1 | -155% |
| Cc1cccc(N2CCCC3(C2)CN(S(C)(=O)=O)CCO3)c1 (stereo not drawn) | 10.2% |
| Cc1ccc(N2CCCc3sc(C(=O)NCc4ccc(C)o4)nc32)nn1 | 4.93% |
| CN(C(=O)Cn1nc(-c2ccc(Cl)cc2)ccc1=O)C1CCS(=O)(=O)C1 (stereo not drawn) | 1.96% |
| O=C(NCCc1c[nH]cn1)c1ccc2c(c1)C(=O)N(C1CC1)C2=O | 11.7% |
| CN(C)Cc1nn(C)c2c1CCN(S(=O)(=O)c1cccs1)C2 | 4.52% |
| CCn1cc(-c2cc(C(F)F)nc3sc(C(N)=O)c(N)c23)c(C)n1 | 3.04% |
| COc1ccc(-c2cc(C3(O)CCOC(C)(C)C3)on2)cc1 (stereo not drawn) | -3.12% |
| CCn1cc(S(=O)(=O)N2CCCCCC2c2cc(C)on2)cn1 (stereo not drawn) | 7.43% |

| Compound | cytotoxicity at 10 µM |
| --- | --- |
| Cc1cncc(C2CCN(C(=O)c3ccc(-n4cccn4)nc3)CC2)n1 | -0.701% |
| CNc1cc(C)nc(C2CN(Cc3ccc(Cl)cn3)CCO2)c1 (stereo not drawn) | -26.2% |
| O=C(Nc1cccc(F)c1)N1CCC(CO)(Nc2ccccc2)CC1 | -5.04% |
| CC(C)n1cnnc1SCCN(C)c1ccccc1 | 2.96% |
| CC(C)(C)OC(=O)NCC1CCN(C(=O)c2cc(Cl)c[nH]2)CC1 | -3.26% |
| NC(=O)C(NCCc1ccc(Cl)s1)c1ccccc1 (stereo not drawn) | 6.13% |
| Cc1cc(C)n2c(CNCCNc3ccccc3)cnc2n1 | -144% |
| CC(C)CN(CC(F)(F)F)S(=O)(=O)c1cc(C(N)=O)n(C)c1 | -3.22% |
| COCCNS(=O)(=O)c1c(C)sc2ccccc12 | 1.11% |
| CCOC(=O)C1(NCC(=O)Nc2cc(C)ccc2OC)CCCC1 | 6.9% |
| CC(C)c1noc(CCNC(=O)NCC2Cc3ccccc3O2)n1 (stereo not drawn) | 7.4% |
| COc1cc(CNC2CCCN(c3ncccn3)C2)cc2c1OCO2 (stereo not drawn) | 6.26% |
| CCc1noc(C(C)N(C)Cc2ccc(OC)c(OC)c2)n1 (stereo not drawn) | -7.13% |
| CC1CN(C)c2ccccc2CN1C(=O)c1cc(C#N)cn1C (stereo not drawn) | 14.6% |
| CCCC(=O)N1CCC(Nc2ncc(Br)cn2)CC1 | -8.69% |
| O=C(Nc1cccnc1-n1cncn1)N(C1CCCC1)C1CC1 | -10.9% |
| O=C(CCn1ccc2ccccc21)N1CCC(Nc2cccnn2)CC1 | 3.79% |
| Cc1cc2c(cc1C)OC(C(=O)NCCNC(=O)C1CCCC1)C2 (stereo not drawn) | 7.71% |
| COc1ncccc1CNC(=O)C1=NN(c2ccccc2)C(=O)CN1 | 2.54% |
| CCOC1CCN(C(=O)c2cc(-c3ccc(Cl)cc3)on2)CC1 | -5.08% |
| O=C(NCC1CC1)C1CSCN1S(=O)(=O)c1ccccc1 (stereo not drawn) | -4.43% |
| O=C(Cc1cc2c(cc1Br)OCCO2)NC1CCS(=O)(=O)C1 (stereo not drawn) | 10.1% |

| Compound | cytotoxicity at 10 µM |
| --- | --- |
| O=C(c1nccc2ccccc12)N(Cc1ccco1)CC1CCCO1 (stereo not drawn) | -6.25% |
| O=c1ccn(Cc2nc(-c3ccccc3F)cs2)c(=O)[nH]1 | -1.2% |
| Cc1csc(N2CCCN(C(=O)c3ccsc3)CC2)n1 | 5.28% |
| C=C(C)CN1CCC(Nc2nc(C)ns2)CC1 | -8.39% |
| CC(C)Cc1ncc(CNc2cnccc2CO)s1 | -6.53% |
| CC(C)C(=O)N(C)Cc1nnc2n1CCCCC2 | -8.2% |
| CC(C)OCCCNC(=O)NC(C)c1ccc(-n2cncn2)cc1 (stereo not drawn) | -5.32% |
| CCc1nsc(N2CCN(Cc3ccno3)CC2)n1 | -8.95% |
| CN(CCn1cnnc1)S(=O)(=O)c1ccc(C(F)(F)F)nc1 | 6.71% |
| CC(CO)(NC(=O)NCCc1ccc(Br)s1)C1CC1 (stereo not drawn) | -2.43% |
| O=C(CCc1nccs1)N1CCC(C(=O)O)(c2ccccc2)CC1 | 1.75% |
| COCCNC(=O)Nc1ccc(-c2nc(C(C)C)no2)cc1 | 0.0793% |
| CC(CS(C)(=O)=O)N(C(=O)CCc1cccc(F)c1)C1CC1 (stereo not drawn) | -6.77% |
| CCCC(NC(=O)c1ccc(OC)cc1F)c1nnn[nH]1 (stereo not drawn) | -7.61% |
| CN(CCC(F)(F)F)C(=O)C1CCCN1C(=O)OC(C)(C)C (stereo not drawn) | -0.653% |
| O=C(C1CC(F)(F)C1)N1C[C@@H]2CN(Cc3ccoc3)CCO[C@@H]2C1 | 7.81% |
| O=C1O[C@@H]2CN(Cc3cccc(O)c3)C[C@@H]2N1CCCN1CCOCC1 | 0.476% |
| CN(C)C1(CNc2nccc(-c3cnn(C)c3)n2)CCSC1 (stereo not drawn) | -126% |
| O=C1N(CCCc2ccccc2)CCCC1(O)CN1CCC(CO)CC1 (stereo not drawn) | -10.5% |
| Cc1cnc(C(=O)N2CCCC(Cn3cc(CC(C)C)nn3)C2)cn1 (stereo not drawn) | 1.33% |
| CCS(=O)(=O)N1CCC(c2nccn2Cc2ccncc2)CC1 | -4% |
| CCCc1nnc(NC2CCN(C3CCOCC3)CC2)o1 | -4.92% |

| Compound | cytotoxicity at 10 µM |
| --- | --- |
| C[C@@H]1CN(C2(C(=O)N3CCNCC3)Cc3ccccc3C2)C[C@H](C)O1 | -4.17% |
| Cc1cc(C)c(C(=O)N2CCC3(CCCNC3)C2)cc1C (stereo not drawn) | 2.52% |
| CCN1CC2(CCC1=O)CCN(Cc1cscn1)CC2 | 2.48% |
| CCc1cc(CN(C)C(=O)c2cc(=O)[nH]c(=O)[nH]2)on1 | 8.71% |
| CCOCc1nc2c(c(N3CC=CC3)n1)CCN(C1CCOCC1)CC2 | -25.2% |
| COc1cc(-c2nc3c([nH]2)CCCNC3=O)cc(OC)c1OC | 9.62% |
| CCCC1(CO)CCCN(Cc2ncccn2)C1 (stereo not drawn) | -1.89% |
| CCn1c(C2CCCN(Cc3ccc(F)cc3Cl)C2)nn(C)c1=O (stereo not drawn) | -2.75% |
| CCCc1n[nH]cc1C(=O)N1CCCC(c2nccn2CC2CC2)C1 (stereo not drawn) | 1.1% |
| CCn1c(N)nc2cc(C(=O)N3CCC(N4CCCC4)CC3)cnc21 | -1.56% |
| CN1CCC(c2nnc(CN3CCCC3)n2C2CC2)CC1 | -11.4% |
| COc1cnc(N2C[C@@H](CN3CCOCC3)[C@@H](CO)C2)nc1 | -9.25% |
| COc1ccccc1C1CNC(=O)c2nc(-c3cnn(C)c3)[nH]c2C1 (stereo not drawn) | -5.33% |
| CCOCC(O)CN1CCN(C(=O)c2ccccc2F)CC1 (stereo not drawn) | -2.15% |
| O=C(NCCNc1ncccn1)c1ccc(Br)cc1 | -0.628% |
| CC(C)(NCC(=O)NCC1CC1)c1ccc2c(c1)OCCO2 | -9.8% |
| Cc1ncc(CN2CCCC(c3cc(C(N)=O)[nH]n3)C2)s1 (stereo not drawn) | -27.7% |
| Cc1cccc(OCCC(=O)NCC2CN(C)CCO2)c1C (stereo not drawn) | -6.3% |
| Cc1n[nH]c(=O)c(C(=O)N2CCN(CCc3cccs3)CC2)c1C | -6.22% |
| CC(C)Cc1cc(C(=O)NCCN2CCCS2(=O)=O)[nH]n1 | -7.39% |
| COc1cccc2cc(CNC(=O)N3CCC(C(N)=O)CC3)oc12 | -6.13% |
| CCC(C#N)NC(=O)c1cc(Br)c2c(c1)OCCO2 (stereo not drawn) | -15.7% |

| Compound | cytotoxicity at 10 µM |
| --- | --- |
| Cc1nnc(CN2CCCC(c3noc(C4CC4)n3)C2)o1 (stereo not drawn) | -16% |
| Cc1cnn(CC2CCCN2CC(=O)Nc2cc(C(C)C)no2)c1 (stereo not drawn) | 4.23% |
| CCOC(=O)N1CCC(NC(=O)Nc2cccnc2OCC)CC1 | -31.9% |
| Cc1nn(C)c(N2CCOCC2)c1CNCc1ccc(CO)c(F)c1 | -14.5% |
| Cc1oc(-c2ccco2)nc1CC(=O)N1CCC(CCO)C1 (stereo not drawn) | -2.02% |
| Cc1cc(NC(=O)CN2CCn3c(nnc3-c3ccccc3)C2)no1 | -2.38% |
| O=C(Nc1ccccn1)c1cncc(C2CCNCC2)n1 | -0.0757% |
| Cc1ccc(CN2C[C@@H]3[C@@H](C(=O)NCC(C)C)CCS(=O)(=O)[C@@H]3C2)cc1 | 0.793% |
| COCCN1CC[C@@H]2OC(COCC(=O)N3CCCC3)CC[C@@H]21 (stereo partly drawn) | -3.29% |
| CN(C)CCOCc1nnc2n1CCN(Cc1cccs1)CC2 | 9.03% |
| c1cc(CN2CCc3ncc(CN4CCOCC4)n3CC2)cs1 | -0.269% |
| Cc1ccc(N2CC3(COCCN(Cc4ccncc4)C3)OCC2=O)s1 (stereo not drawn) | 8.59% |
| CS(=O)(=O)N1CC[C@H]2O[C@H](C(=O)NCCc3ccncc3)CC[C@H]21 | 4.41% |
| Cc1nnc(N2C[C@H](OCC3CCCC3)[C@H]3OCCC[C@H]32)s1 | 5.16% |
| Cc1ccc(CN2CC[C@@H]3[C@@H](CO[C@H]3CN3CCN(C)CC3)C2)s1 | 7.57% |
| c1cc(CN2CCO[C@H]3[C@H](OCC4CCOCC4)CC[C@@H]32)co1 | -117% |
| O=C(c1ccc[nH]1)N1CCO[C@]2(CCC[C@@H]2COc2cccnc2)C1 | 9.46% |
| CS(=O)(=O)N1C[C@H]2CC[C@@H](C1)N(C(=O)CCc1ccsc1)C2 | 14.3% |
| O[C@@H]1CC(CNCc2ccccn2)(COc2cccnc2)C[C@@H]1O (stereo partly drawn) | -10.3% |
| CC(C)=CCN1C[C@@H]2CC[C@H]1CN(C(=O)Cn1c(C)cc(C)nc1=O)C2 | -4.36% |
